Test: Toxicity liver stage against HepG2, at 10uM
Assay type: cell-based
Design: test concentration 10 uM, cell line HepG2-A16-CD81EGFP
Details: human, HepG2-A16-CD81EGFP cells; read-out: INHIBITION
Outline: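 Uninfected HepG2-A16-CD81EGFP cells, 3 × 10^3 per well, 1536-well, plated on prespotted compound at 10 μM final, parasite-free screening media added to match infected plates; puromycin 10 μM positive, DMSO 0.5% negative; run in parallel with 48 h PbLuc assay at 37 °C, 5% CO2; viability by CellTiter-Glo luminescence, normalized to controls.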

Structure (SMILES) | cytotoxicity at 10 µM [%]
COc1c(C2CCCN2C(=O)c2cncnc2C)c(C)nn1C (centres undefined) | -6.19
CCN1CCn2nc(CCC(=O)N3CCCC3)cc2C1 | 0.685
CN(C)c1ncccc1C(=O)N1CCN(C2=NCC(C)(C)S2)CC1 | 5.03
CC(=O)N1CCN(C(=O)c2sc(-c3ccccc3F)nc2C)CC1 | -3.3
O=C(NCc1ccco1)[C@@]12CCO[C@@H]1CCN(Cc1ccccn1)C2 | 0.109
CCCn1nnc(NCc2ccc(-c3ccc(Br)cc3)o2)n1 | -4.11
COCCN(Cc1ccccn1)C(=O)CC1OCCc2sccc21 (centres undefined) | -54.8
NC(=O)CN1CCCN(C(=O)c2ccn(-c3ccc(F)cc3)n2)CC1 | -5.69
CN(CCc1ccccc1)c1cnn(CC2COCCO2)c(=O)c1 (centres undefined) | -10.3
Cc1ncc2c(n1)CN(CC1CCCCO1)CC2 (centres undefined) | -2.3
CC(C)n1cnc2c1C(C(=O)N(C)C)N(Cc1ccccc1)CC2 (centres undefined) | -2.56
CC(C)Nc1nc2c(cc1C(=O)O)CCN(Cc1ccsc1)CC2 | 0.676
Cc1cc(C(=O)N2CCc3nnc(N)cc3C2)c(C)n1C1CC1 | -3.71
CC(=O)NC1(C(=O)N(C)Cc2c(C)noc2C)CCCCC1 | 14.4
N#Cc1ccc(CS(=O)(=O)NC(=O)c2ccc3c(c2)COC3)cc1 | 3.65
O=C1COC2(CCN(Cc3nccs3)CC2)CN1CC1CC1 | 4.38
CCOc1ccc(-c2ccnc(C)n2)cc1C(=O)O | 5.59
COc1cccc(NC(=O)NC2(c3noc(CN(C)C)n3)CCCC2)c1 | 2.6
CCn1ncc2c1CCCC2NCc1cc(C)ccc1OC (centres undefined) | 1.8
Cc1noc(C)c1CN1CCO[C@H]2CNC[C@H]21 | 5.4
CCc1nccn1C1CCCN(C(=O)CCc2nc(C(C)C)no2)C1 (centres undefined) | 5.93
O=C(O)c1cccnc1CN1CCCCC1CCc1cccs1 (centres undefined) | 5.23

Structure (SMILES) | cytotoxicity at 10 µM [%]
CC(C)(C)c1ncc(CNc2ccccc2Cn2cncn2)s1 | 48.7
CN(C)c1ccc(C(=O)N(Cc2ccncc2)CC2CCCO2)nn1 (centres undefined) | 14.2
Cc1cc(CC(=O)N2CCN(C)[C@@H]3CS(=O)(=O)C[C@@H]32)ccc1F | -3.89
CC(=O)Nc1cc(C(=O)Nc2cc(CC(C)(C)C)nn2C)ccc1F | 0.388
Cc1nc(C(=O)N2C[C@@H]3COC[C@]3(COCc3cccnc3)C2)cs1 | -1.92
CCn1cc(NC(=O)C(C)n2ncc(Cl)c2C)c(C(=O)OC)n1 (centres undefined) | 7.19
Cc1cc(C2CCCN2C(=O)NCc2c(C)cc(C)[nH]c2=O)on1 (centres undefined) | -9.54
N[C@H]1CN(S(=O)(=O)c2ccccc2)C[C@@H]1C1CC1 | -14.3
CN1CCN(Cc2noc(CC3CCc4ccccc43)n2)CC1 (centres undefined) | -20.1
CCc1c(C)nc2n(c1=O)CC(C(=O)Nc1ccccc1C)CS2 (centres undefined) | -1.38
CCC(NC(=O)NCc1cccc(N(C)C)n1)c1cccs1 (centres undefined) | 17.9
CC(O)CN1CCC(CN(C)Cc2cc(F)cc3cccnc23)CC1 (centres undefined) | -1.26
Cc1nccnc1-n1c(COCC(=O)O)nc2c(C)cccc21 | -6.29
CNC(=O)C1CN(c2ccc(F)cc2)CCN1 (centres undefined) | 7.9
Cc1cc(C(=O)N2CCOC[C@H](Oc3cnccn3)C2)c(C(F)(F)F)o1 | -1.13
Cc1cccc(CN2Cc3[nH]nc(COCC4CC4)c3C2)n1 | 3.79
COCC(=O)N1CC[C@@H](N2CCN(C)CC2)[C@@H]1Cc1ccccc1 | -66.1
CC(=O)Nc1ccc(CNC2CC(=O)N(Cc3cccc(F)c3)C2)cc1 (centres undefined) | -6.98
Cc1c(C2CCCN(C(=O)c3ccn(C)n3)C2)n2c(nc1=O)CCC2 (centres undefined) | 0.862
Fc1ccccc1CN1C[C@@H]2CN(Cc3cccnc3)CCO[C@@H]2C1 | 9.2
CCNC(=O)NCc1cccc(N2CC=CC2)c1 | 5.03
COc1ccc(CN2CCCCC2c2n[nH]cc2-c2cc(C)no2)cc1 (centres undefined) | 20.8

Structure (SMILES) | cytotoxicity at 10 µM [%]
Cc1cccc(NC(=O)[C@@H]2CCCN2Cc2cnc3ccccn23)n1 | -7.22
CCN1CCN(CCNC(=O)c2sc(C)nc2C)CC1 | 0.927
Cn1cc(CN2CCCC23CCN(C(=O)c2ccccn2)CC3)cn1 | -1.94
c1ccc2oc(N3CCn4c(nnc4C4CC4)C3)nc2c1 | 7.41
CC(NC(=O)CNc1cc2c(cc1Cl)NC(=O)CO2)c1ccco1 (centres undefined) | -0.0162
COC(=O)N1CCN(c2ncnc3nc(C)cc(C)c23)CC1 | -15.2
CC(C)c1ccc(C(=O)N2CCOCC2CC(=O)c2ccco2)cn1 (centres undefined) | 6.93
CCc1ncc(S(C)(=O)=O)c(C2CCCNC2)n1 (centres undefined) | -14.2
CSCC[C@@H](CO)Nc1ccc(-c2nc(-c3ccccc3F)no2)cn1 | 9.74
CO[C@H]1CC[C@H]2[C@H]1OCCN2C(=O)CC1=CCCCC1 | 5.28
CSCc1noc(C2CCC(=O)N(CCCN3CCCC3=O)C2)n1 (centres undefined) | 3.59
Cc1nc(NCC2CC2)nc2c1COCC21CCNC1 (centres undefined) | -72.8
Cc1ccccc1N1CCN(C(=O)CC(C)C)CC1 | -1.26
Cc1[nH]/c(=N\C(=O)c2csc(NC3CC3)n2)sc1C | 37.4
Cc1nnc(CNC(=O)[C@@H]2C[C@H](NC(=O)C(C)(C)C)CN2C)[nH]1 | 1.76
Cc1cnn(CCCOc2ccc3c(c2)OCO3)c1 | 8.4
CN(Cc1nccn1C)C(=O)C1COCC(=O)N1Cc1ccccc1 (centres undefined) | 1.01
CC(=O)N1CC[C@]2(O)CCN(Cc3nc(C)c[nH]3)C[C@@H]2C1 | -5.79
O=C(CN1CCOc2ccc(Cl)cc21)NCc1ncc[nH]1 | -0.307
Cc1cccc(CN2C[C@@H]3CN(C(=O)c4ccnnc4)C[C@@H]3C2=O)c1 | -6.89
CCO[C@@H]1CC[C@H]2[C@H]1OCCN2C(=O)CC1=CCCCC1 | 2.91
CCc1ncc2c(n1)CN(C(=O)CNC(=O)c1ccccc1)C2 | 2.41

Structure (SMILES) | cytotoxicity at 10 µM [%]
COCCN1CCC2(CCCN(C(=O)c3cnoc3C)C2)C1=O (centres undefined) | -23.8
Cc1ccccc1C1CCCN1Cc1nc2c(cnn2C)c(=O)[nH]1 (centres undefined) | -12
O=C(OCc1ccccc1)c1cccc(NC(=O)C2COCCO2)c1 (centres undefined) | -0.488
CCOc1ccccc1C(=O)N1CC(=O)N(C2CCC2)CC(O)C1 (centres undefined) | 2.55
O=S(=O)(NC1CCC2(CC1)OCCO2)c1ccccc1Br | -9.01
O=C(NS(=O)(=O)c1cccc(C(F)(F)F)c1)c1cscn1 | 1.67
Cc1ccc(CC(=O)NCC(O)c2cccc(C(F)(F)F)c2)cn1 (centres undefined) | -18.6
CCO[C@H]1CN(CC2CCOCC2)[C@@H]2CCCO[C@H]12 | -109
CCOCC1CN(CCOCc2ccccc2)Cc2c1cnn2C (centres undefined) | -132
CC(C)c1nc(CC(=O)N(C)Cc2ccc3c(c2)OCO3)cs1 | -13.5
COc1cc(NCCCSc2nnc(C)s2)ncn1 | 20.6
Cc1cccnc1NC(=O)CC1(Cn2cnnn2)CCCCC1 | -5.62
Cc1ccc(CNC(=O)N(Cc2ccccc2F)C2CC2)cn1 | 0.0194
CC(=O)N1CC=C(n2c(=O)[nH]c3ccccc32)CC1 | 1.73
CCc1nnc(C(C)N(C)Cc2c(C)nn(-c3ccccc3)c2C)o1 (centres undefined) | -9.85
O=C(C1CCCCO1)N1CCc2ncnc(NCc3ccon3)c2CC1 (centres undefined) | 13.1
CO[C@@H]1CC[C@H]2[C@H]1OCCN2S(=O)(=O)C1CC1 | 2.6
CC(NC(=O)N(C)CCCOc1ccc(F)cc1)c1nncn1C (centres undefined) | 2.48
Cc1ccoc1C(=O)NC1CCN(C(=O)Nc2ccccn2)CC1 | 1.97
CN1C(=O)CC(C(=O)O)C12CCN(Cc1ccc(Cl)c(Cl)c1)CC2 (centres undefined) | 2.12
CN(C)c1nccc(-c2cnc(N(C)C)[nH]c2=O)n1 | -1.17
CCO[C@@H]1CC[C@H]2[C@H]1OCCN2C(=O)c1ccc(C)o1 | -149

Structure (SMILES) | cytotoxicity at 10 µM [%]
Cc1ccc(C(=O)N2CCN(Cc3nc(C(C)C)no3)CC2)c(=O)[nH]1 | -7.67
Cc1cnc(-c2nc(O)c3c(n2)CN(C(=O)C2CC2)CC3)cn1 | -6.74
Cc1cc(C)n(CC(C)NCc2cnc3c(C)cccn23)n1 (centres undefined) | 1.44
O=C1NC2(CCN(C(=O)c3ccc(Cl)cn3)CC2)CC1c1ccccc1 (centres undefined) | 2.75
COc1ccccc1CN1CCCC2(Cc3ccccc3CNC2=O)C1 (centres undefined) | 6.2
CN(C)CCN(C)C(=O)Cn1cccc2cc(-c3ccc(F)cc3)nc1-2 | -24.4
Cc1cc(C(=O)NC(C)Cc2cccc(Cl)c2)n(C)n1 (centres undefined) | 10.9
CNC(=O)C1CCN(C(=O)NCCc2ccc(Cl)s2)CC1 | -12.3
Cc1ccc(NC(=O)NCCCn2nc3ccccn3c2=O)cc1 | -19.1
CCC(C)NC(=O)CS(=O)(=O)Cc1ccccc1Cl (centres undefined) | 3.79
O=C1N(CCO)CCCC12CCN(Cc1nnc(C3CC3)o1)C2 (centres undefined) | 5.27
Cc1ccc(CN(Cc2nc3c(cnn3C)c(=O)[nH]2)C2CC2)o1 | -1.92
O=C(Cn1ccc2cc(Br)ccc21)NC[C@@H]1CCCN2CCCC[C@H]12 | 14.5
Cc1cnc(N2CCC3(CC2)CC(NS(C)(=O)=O)CO3)nc1 (centres undefined) | 2.87
Cc1nnc(CN(CCc2ccccc2)C2CCN(C)CC2)s1 | 0.219
O=C(N1CCOCC1)[C@@]12CCO[C@@H]1CCN(Cc1ccccc1F)C2 | 2.99
O=S(=O)(NCCSc1nccn1C1CC1)c1ccccc1 | -9.34
COCCNC(=O)c1cc(C)nc(C2CCN(C)CC2)n1 | -2.48
Cc1ccc2[nH]c(=O)c(CNCCCN3CCOCC3)cc2c1 | -14.9
Cc1nsc(NC(=O)NC2CCCN(C)C2)n1 (centres undefined) | -17.1
Cc1nn(C)c(Cl)c1CN1CCN(c2nccs2)C(C)C1 (centres undefined) | -27.1
